In article PMC5557401 (Drug Design, Development and Therapy, 2017):

Tests used:
[1] = In vitro metabolism with rat liver microsomes, LC-MS; assay type: in vitro ADME; conditions: incubation with rat liver microsomes, phase I
A-549 cells = assay: Cell cycle effects and total cell number; assay type: cell-based, human; conditions: A-549, 24 and 48 h of incubation
Procedure, shortened: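 A-549 lung adenocarcinoma cells were exposed to a concentration range from under 100 nM to 50 μM for 24 and 48 h. Cells were immunofluorescently imaged for phosphorylated Rb and total DNA content per cell to assign cell-cycle phase and total cell number. IC50 was derived for the reduction in total cell number.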

| Metabolic reaction (in vitro RLMs metabolites) [1] | SMILES | Cell cycle effects (A-549 cells) |
| --- | --- | --- |
| demethylation | COc1ccc(-c2nc(NN=C3C(=O)Nc4ccc(Br)cc43)c3ccccc3n2)cc1OC [Compound 7d, 5-Bromo-3-(2-(2-(3,4-dimethoxyphenyl)quinazolin-4-yl) hydrazono)indolin-2-one] | no effects on the tested parameters |
| – | CCN(CC)CCNC(=O)c1c(C)[nH]c(/C=C2\C(=O)Nc3ccc(F)cc32)c1C [Sunitinib, reference compound] | reduction in the percentage of cells in G1, with corresponding increases in S or G2/M phases |
